Measurements taken from ChEMBL document CHEMBL4312018, “Novel benzimidazole phosphonates as potential inhibitors of protein prenylation” (Bioorg Med Chem Lett, 2019).
pIC50: −log10 of the molar value. The source made the active and inactive calls.

What was measured:
[1] = biological target: T1, Protein farnesyltransferase (Homo sapiens) (UniProt P49354+P49356); test: Inhibition of FTase in human RPMI8226 cells assessed as disruption of H-ras farnesylation at 0.5 uM after 48 hrs by immunoblot analysis; format: cell-based
[2] = biological target: T2, Geranylgeranyl transferase type I (Homo sapiens) (UniProt P49354+P53609); test: Inhibition of GGtase-1 in human RPMI8226 cells assessed as disruption of Rap1a geranylgeranylation at 0.5 uM after 48 hrs by immunoblot analysis; format: cell-based
[3] = biological target: T3, Farnesyl pyrophosphate synthase (Homo sapiens, UniProt P14324); test: Inhibition of FDPS (unknown origin) using [14C] IPP and GPP as substrate preincubated for 10 mins followed by substrate addition and measured after 30 min by liquid scintillation counting method
T3 sequence (P14324 whole entry): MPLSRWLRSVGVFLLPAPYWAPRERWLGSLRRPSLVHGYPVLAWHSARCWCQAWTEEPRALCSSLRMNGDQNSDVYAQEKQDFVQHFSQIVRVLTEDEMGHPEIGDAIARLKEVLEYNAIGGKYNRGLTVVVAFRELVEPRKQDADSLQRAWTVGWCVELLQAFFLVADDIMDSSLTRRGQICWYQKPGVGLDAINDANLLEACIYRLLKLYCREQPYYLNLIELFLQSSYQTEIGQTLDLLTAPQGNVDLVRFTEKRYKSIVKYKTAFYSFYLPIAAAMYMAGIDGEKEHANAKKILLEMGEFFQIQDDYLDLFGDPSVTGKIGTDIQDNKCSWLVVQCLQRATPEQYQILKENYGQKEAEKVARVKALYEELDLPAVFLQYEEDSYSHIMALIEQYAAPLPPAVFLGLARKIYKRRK

[4] = organism: Homo sapiens; test: Selectivity ratio of IC50 for GGDPS (unknown origin) to IC50 for FDPS (unknown origin)
[5] = biological target: T4, Geranylgeranyl pyrophosphate synthase (Homo sapiens, UniProt O95749); test: Inhibition of GGDPS (unknown origin) using [14C] IPP and FPP as substrate preincubated for 10 mins followed by substrate addition and measured after 30 min by liquid scintillation counting method
T4 sequence (O95749 whole entry): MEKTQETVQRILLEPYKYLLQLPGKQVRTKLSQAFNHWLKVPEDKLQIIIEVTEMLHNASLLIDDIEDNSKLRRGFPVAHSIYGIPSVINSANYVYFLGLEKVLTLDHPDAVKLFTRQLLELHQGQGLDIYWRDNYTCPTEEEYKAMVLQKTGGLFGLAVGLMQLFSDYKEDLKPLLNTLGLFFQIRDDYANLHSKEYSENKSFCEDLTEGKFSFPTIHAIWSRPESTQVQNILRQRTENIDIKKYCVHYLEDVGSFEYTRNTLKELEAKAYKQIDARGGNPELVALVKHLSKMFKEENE

[6] = biological target: geranylgeranyltransferase type-I (Rattus norvegicus, UniProt P53610+Q04631); test: Inhibition of recombinant rat GGtase-1 expressed in Escherichia coli using dansyl-GCVLL as substrate after 1.5 hrs by spectrofluorimetric analysis
[7] = biological target: T5, Geranylgeranyl transferase type-2 (Rattus norvegicus, UniProt Q08602+Q08603); test: Inhibition of recombinant rat RabGGTase expressed in Escherichia coli using Rab7 as substrate and [3H]geranylgeranyl pyrophosphate after 20 mins by liquid scintillation analysis
T5 sequence (Q08603 whole entry): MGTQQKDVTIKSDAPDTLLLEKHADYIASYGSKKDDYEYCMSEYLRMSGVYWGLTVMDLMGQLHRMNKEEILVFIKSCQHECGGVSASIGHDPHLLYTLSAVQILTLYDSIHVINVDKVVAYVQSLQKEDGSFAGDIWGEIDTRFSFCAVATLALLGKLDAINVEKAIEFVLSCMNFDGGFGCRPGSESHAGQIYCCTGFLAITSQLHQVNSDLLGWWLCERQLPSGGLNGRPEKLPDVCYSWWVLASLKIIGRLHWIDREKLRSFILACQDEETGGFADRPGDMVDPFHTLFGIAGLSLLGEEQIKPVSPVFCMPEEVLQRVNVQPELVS
T5 sequence (Q08602 whole entry): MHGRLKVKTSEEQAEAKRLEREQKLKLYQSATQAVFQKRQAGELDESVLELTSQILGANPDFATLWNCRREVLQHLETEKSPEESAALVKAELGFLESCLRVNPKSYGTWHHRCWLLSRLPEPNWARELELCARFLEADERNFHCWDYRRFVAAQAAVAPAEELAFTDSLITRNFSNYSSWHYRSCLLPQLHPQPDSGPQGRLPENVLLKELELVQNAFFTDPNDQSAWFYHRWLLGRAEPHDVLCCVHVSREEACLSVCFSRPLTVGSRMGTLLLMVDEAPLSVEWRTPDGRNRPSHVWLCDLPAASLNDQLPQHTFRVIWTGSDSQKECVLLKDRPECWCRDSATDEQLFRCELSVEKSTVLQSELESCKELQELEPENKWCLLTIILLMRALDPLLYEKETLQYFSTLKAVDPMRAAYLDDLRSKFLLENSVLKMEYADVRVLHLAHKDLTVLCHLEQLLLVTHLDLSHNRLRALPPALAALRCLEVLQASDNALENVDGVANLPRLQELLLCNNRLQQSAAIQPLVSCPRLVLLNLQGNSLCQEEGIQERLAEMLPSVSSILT

[8] = biological target: T6, Geranylgeranyl transferase type-2 (Homo sapiens) (UniProt P53611+Q92696); test: Inhibition of GGtase-2 in human cells assessed as minimum effective dose required for increase in intracellular lambda chain level after 48 hrs by ELISA; format: cell-based
Method in brief: (§1)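 The lowest effective concentration in RPMI-8226 cells after 48 h requires both criteria below: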

[9] = biological target: T7, Farnesyl pyrophosphate synthase (Homo sapiens) (UniProt P14324)
T7 sequence (whole entry): T3 sequence (P14324 whole entry)

[10] = biological target: T7, Farnesyl pyrophosphate synthase (Homo sapiens); remark: listed apart in the source
[11] = biological target: Protein farnesyltransferase (Rattus norvegicus, UniProt Q02293+Q04631); test: Inhibition of recombinant rat FTase expressed in Escherichia coli using dansyl-GCVLS as substrate after 1.5 hrs by spectrofluorimetric analysis
[12] = biological target: T6, Geranylgeranyl transferase type-2 (Homo sapiens); test: Inhibition of GGtase-2 in human cells assessed as minimum effective dose causing => 20% decrease in Rab6 level after 48 hrs by immunoblot analysis; format: cell-based; method in brief: as §1
[13] = biological target: T6, Geranylgeranyl transferase type-2 (Homo sapiens); test: Inhibition of GGtase-2 in human cells assessed as decrease in Rab6 level at =< 5 mM after 48 hrs by immunoblot analysis relative to control; format: cell-based
Method in brief: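 After 48 h treatment, RPMI-8226 cells were extracted with Triton X-114 to give a detergent (membrane) fraction, which was immunoblotted for Rab6. Rab6 band density was normalized to calnexin and expressed relative to untreated cells. Blots are representative of three independent studies.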

[14] = biological target: T7, Farnesyl pyrophosphate synthase (Homo sapiens); test: Inhibition of FDPS in human RPMI8226 cells assessed as unmodified Rap1a level at =< 5 mM after 48 hrs by immunoblot analysis; format: cell-based
Method in brief: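 RPMI-8226 cells were exposed for 48 h. The lowest effective concentration counts only when two read-outs agree. Unmodified Rap1a must be visible on immunoblot of whole-cell lysate, using an antibody that detects only unmodified protein.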

[15] = biological target: T7, Farnesyl pyrophosphate synthase (Homo sapiens); test: Inhibition of FDPS in human RPMI8226 cells assessed as increase in intracellular lambda chain level at =< 5 mM after 48 hrs by ELISA; format: cell-based
Method in brief: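 RPMI-8226 cells were exposed for 48 h, and intracellular lambda light chain was measured by ELISA as percent of untreated control. The lowest effective concentration also requires unmodified Rap1a to be visible on whole-cell-lysate immunoblot with an unmodified-specific antibody. The ELISA rise must be statistically significant.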

[16] = biological target: T6, Geranylgeranyl transferase type-2 (Homo sapiens); test: Inhibition of GGtase-2 in human cells assessed as increase in intracellular lambda chain at =< 5 mM level after 48 hrs by ELISA; format: cell-based
Method in brief: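 RPMI-8226 cells were incubated 48 h with the compound or medium alone. Intracellular lambda light chain was quantified by ELISA and expressed as percent of untreated control (mean ± SD, n=3). Significance versus control was judged by t-test, p<0.05.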

[17] = biological target: T6, Geranylgeranyl transferase type-2 (Homo sapiens); test: Inhibition of GGtase-2 in human RPMI8226 cells assessed as accumulation of intracellular lambda light chain level at 10 to 100 uM after 48 hrs by immunoblot analysis; format: cell-based
[18] = biological target: T1, Protein farnesyltransferase (Homo sapiens); test: Inhibition of FTase in human RPMI8226 cells assessed as disruption of H-ras farnesylation at 10 to 100 uM after 48 hrs in presence of lovastatin by immunoblot analysis; format: cell-based
Method in brief: (§2)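 Whole-cell lysates were then immunoblotted for H-Ras and unmodified Rap1a, using an antibody specific to the unprenylated protein. β-tubulin was the loading control.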

[19] = biological target: T1, Protein farnesyltransferase (Homo sapiens); test: Inhibition of FTase in human RPMI8226 cells assessed as disruption of H-ras farnesylation at 10 to 100 uM incubated for 48 hrs by immunoblot analysis; format: cell-based
[20] = biological target: T2, Geranylgeranyl transferase type I (Homo sapiens); test: Inhibition of GGtase-1 in human RPMI8226 cells assessed as disruption of Rap1a geranylgeranylation at 10 to 100 uM incubated for 48 hrs by immunoblot analysis; format: cell-based
[21] = biological target: T2, Geranylgeranyl transferase type I (Homo sapiens); test: Inhibition of GGtase-1 in human RPMI8226 cells assessed as disruption of Rap1a geranylgeranylation at 10 to 100 uM after 48 hrs in presence lovastatin by immunoblot analysis; format: cell-based; method in brief: as §2

| pIC50 [3] | pIC50 [5] | pIC50 [6] | pIC50 [7] | pIC50 [11] | LED [12] [mM] | SMILES | other results |
| --- | --- | --- | --- | --- | --- | --- | --- |
| – | – | – | – | – | – | CC[C@H](C)C(=O)O[C@H]1C[C@@H](C)C=C2C=C[C@H](C)[C@H](CC[C@@H]3C[C@@H](O)CC(=O)O3)[C@H]21 | inhibition [1]: Active; inhibition [2]: Active |
| 6.82 | 4.06 | 3.91 | 3.13 | 3.47 | 0.5 | O=P(O)(O)C(Cn1cnc2cc(F)c(F)cc21)P(=O)(O)O | Ratio IC50 [4]: 580; LED [8]: 0.5 mM; LED [9]: 0.5 mM; LED [10]: 0.5 mM |
| < 4.00 | < 4.00 | < 3.00 | < 3.00 | < 3.00 | – | Cc1cc2ncn(CC(C(=O)O)P(=O)(O)O)c2cc1C (configuration not stated) | inhibition [13]: inactive; inhibition [14]: inactive; inhibition [15]: inactive; inhibition [16]: inactive |
| 7.62 | 4.69 | < 3.00 | < 3.00 | 3.08 | 0.025 | O=P(O)(O)C(Cn1cnc2ccccc21)P(=O)(O)O | inhibition [17]: Active; inhibition [18]: Active; inhibition [19]: Active; inhibition [20]: Active; inhibition [21]: Active |
